Measurements reported in ChEMBL document CHEMBL4229344 (Eur J Med Chem, 2018).

Legend:
[1] = tested on: Phosphatidylinositol 4,5-bisphosphate 3-kinase catalytic subunit alpha isoform (Homo sapiens), P42336 [E545K]; assay: Binding affinity to human partial length PIK3CA E545K mutant (R108 to N1068 residues) expressed in mammalian expression system assessed as residual binding level at 1 uM by Kinomescan method relative to control
How it was run: (§1)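 Kinome-wide single-concentration binding screen (KINOMEscan) at 1 μM against a panel of 468 purified kinases and mutants. Read-out is relative binding of each kinase compared with control. Selectivity across the panel was summarised as an S(10) score.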

[2] = tested on: Epidermal growth factor receptor (Homo sapiens), P00533 [G719S]; assay: Binding affinity to human partial length EGFR G719S mutant (R669 to V1011 residues) expressed in bacterial expression system assessed as residual binding level at 1 uM by Kinomescan method relative to control; how it was run: as §1
[3] = target: Serine/threonine-protein kinase 35 (Homo sapiens) (UniProt Q8TDR2); assay: Binding affinity to wild-type human partial length STK35 (G182 to A534 residues) expressed in bacterial expression system assessed as residual binding level at 1 uM by Kinomescan method relative to control
Serine/threonine-protein kinase 35 (Homo sapiens), sequence (Q8TDR2 whole entry, the tested form may be a part): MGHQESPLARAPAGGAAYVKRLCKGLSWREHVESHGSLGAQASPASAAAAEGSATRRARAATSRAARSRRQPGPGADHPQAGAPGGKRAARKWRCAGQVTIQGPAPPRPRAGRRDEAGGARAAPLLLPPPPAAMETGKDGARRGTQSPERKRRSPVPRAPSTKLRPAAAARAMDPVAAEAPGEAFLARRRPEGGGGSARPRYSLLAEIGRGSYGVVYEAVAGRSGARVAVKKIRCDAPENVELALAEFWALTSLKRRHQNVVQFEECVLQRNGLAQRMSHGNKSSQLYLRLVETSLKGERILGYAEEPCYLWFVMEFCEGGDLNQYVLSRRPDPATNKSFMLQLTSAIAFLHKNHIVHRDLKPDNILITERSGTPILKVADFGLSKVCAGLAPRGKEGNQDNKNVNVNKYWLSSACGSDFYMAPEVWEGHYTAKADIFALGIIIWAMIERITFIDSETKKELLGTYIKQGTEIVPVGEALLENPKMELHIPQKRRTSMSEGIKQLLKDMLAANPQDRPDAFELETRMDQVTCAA

[4] = target: Cytoplasmic tyrosine-protein kinase BMX (Homo sapiens) (UniProt P51813); assay: Binding affinity to wild-type human full length BMX (M1 to H675 residues) expressed in bacterial expression system assessed as residual binding level at 1 uM by Kinomescan method relative to control
How it was run: (§2)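 Single-concentration (1 μM) competition-binding screen run by KINOMEscan against a panel of 468 purified kinases and mutants. The read-out is the relative binding activity of the test compound to each kinase.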

[5] = target: Activated CDC42 kinase 1 (Homo sapiens) (UniProt Q07912); assay: Binding affinity to wild-type human partial length TNK2 (S159 to D474 residues) expressed in bacterial expression system assessed as residual binding level at 1 uM by Kinomescan method relative to control
[6] = target: LIM domain kinase 2 (Homo sapiens) (UniProt P53671); assay: Binding affinity to wild-type human full length LIMK2 (M1 to P638 residues) expressed in bacterial expression system assessed as residual binding level at 1 uM by Kinomescan method relative to control; how it was run: as §2
LIM domain kinase 2 (Homo sapiens), sequence (P53671 whole entry, looked up, the tested form may be a part): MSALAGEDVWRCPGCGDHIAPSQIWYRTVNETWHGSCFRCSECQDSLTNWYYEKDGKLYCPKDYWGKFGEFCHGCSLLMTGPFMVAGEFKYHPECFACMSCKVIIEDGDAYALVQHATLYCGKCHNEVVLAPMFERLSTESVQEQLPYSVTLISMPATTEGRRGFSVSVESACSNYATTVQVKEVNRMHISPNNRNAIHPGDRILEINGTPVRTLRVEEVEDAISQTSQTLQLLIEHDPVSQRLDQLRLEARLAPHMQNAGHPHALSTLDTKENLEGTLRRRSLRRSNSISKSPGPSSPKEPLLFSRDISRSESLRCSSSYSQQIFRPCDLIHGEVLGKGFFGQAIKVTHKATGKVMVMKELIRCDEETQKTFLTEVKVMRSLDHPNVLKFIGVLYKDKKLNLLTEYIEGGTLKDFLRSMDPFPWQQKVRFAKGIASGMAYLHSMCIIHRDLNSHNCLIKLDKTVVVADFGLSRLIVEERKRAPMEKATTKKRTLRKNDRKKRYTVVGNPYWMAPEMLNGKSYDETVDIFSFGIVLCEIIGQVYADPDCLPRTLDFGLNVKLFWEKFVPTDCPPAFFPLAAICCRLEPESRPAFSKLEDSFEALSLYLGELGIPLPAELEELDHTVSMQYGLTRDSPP

[7] = target: Serine/threonine-protein kinase LATS2 (Homo sapiens) (UniProt Q9NRM7); assay: Binding affinity to wild-type human partial length LATS2 (Q641 to V1088 residues) expressed in mammalian expression system assessed as residual binding level at 1 uM by Kinomescan method relative to control
[8] = target: Ephrin type-A receptor 8 (Homo sapiens) (UniProt P29322); assay: Binding affinity to wild-type human partial length EPHA8 (Q608 to C920 residues) expressed in bacterial expression system assessed as residual binding level at 1 uM by Kinomescan method relative to control
How it was run: (§3)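 Kinome-wide competition binding screen against a panel of 468 purified kinases/mutants, with the test compound at a single concentration of 1 μM. Read-out is the relative binding activity of each kinase in the presence of compound.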

[9] = target: Cyclin-dependent kinase 18 (Homo sapiens) (UniProt Q07002); assay: Binding affinity to wild-type human full length PCTK3 (M3 to F474 residues) expressed in bacterial expression system assessed as residual binding level at 1 uM by Kinomescan method relative to control
How it was run: (§4)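 Single-concentration KINOMEscan (DiscoverX) binding screen at 1 μM against a panel of 468 purified kinases and mutants. The read-out is binding relative to control.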

[10] = target: G protein-coupled receptor kinase 4 (Homo sapiens) (UniProt P32298); assay: Binding affinity to wild-type human full length GRK4 (M1 to C578 residues) expressed in bacterial expression system assessed as residual binding level at 1 uM by Kinomescan method relative to control; how it was run: as §2
G protein-coupled receptor kinase 4 (Homo sapiens), sequence (P32298 whole entry, looked up, the tested form may be a part): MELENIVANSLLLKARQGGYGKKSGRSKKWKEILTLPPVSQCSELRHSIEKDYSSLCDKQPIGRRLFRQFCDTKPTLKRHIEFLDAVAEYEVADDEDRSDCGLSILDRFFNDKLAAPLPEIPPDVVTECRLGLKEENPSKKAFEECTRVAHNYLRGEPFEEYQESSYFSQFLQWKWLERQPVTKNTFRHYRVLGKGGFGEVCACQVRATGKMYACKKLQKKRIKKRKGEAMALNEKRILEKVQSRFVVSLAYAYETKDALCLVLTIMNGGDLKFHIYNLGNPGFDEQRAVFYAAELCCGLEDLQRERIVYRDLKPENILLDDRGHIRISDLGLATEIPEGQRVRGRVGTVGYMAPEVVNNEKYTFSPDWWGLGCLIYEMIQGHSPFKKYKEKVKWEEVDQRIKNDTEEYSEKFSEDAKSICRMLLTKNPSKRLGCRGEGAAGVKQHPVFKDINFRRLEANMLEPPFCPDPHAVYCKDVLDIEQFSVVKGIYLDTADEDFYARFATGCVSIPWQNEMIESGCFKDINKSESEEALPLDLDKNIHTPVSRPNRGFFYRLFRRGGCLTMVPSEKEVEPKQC

[11] = target: Bone morphogenetic protein receptor type-1A (Homo sapiens) (UniProt P36894); assay: Binding affinity to wild-type human partial length BMPR1A (Q214 to I532 residues) expressed in bacterial expression system assessed as residual binding level at 1 uM by Kinomescan method relative to control; how it was run: as §4
Bone morphogenetic protein receptor type-1A (Homo sapiens), sequence (P36894 whole entry, the tested form may be a part): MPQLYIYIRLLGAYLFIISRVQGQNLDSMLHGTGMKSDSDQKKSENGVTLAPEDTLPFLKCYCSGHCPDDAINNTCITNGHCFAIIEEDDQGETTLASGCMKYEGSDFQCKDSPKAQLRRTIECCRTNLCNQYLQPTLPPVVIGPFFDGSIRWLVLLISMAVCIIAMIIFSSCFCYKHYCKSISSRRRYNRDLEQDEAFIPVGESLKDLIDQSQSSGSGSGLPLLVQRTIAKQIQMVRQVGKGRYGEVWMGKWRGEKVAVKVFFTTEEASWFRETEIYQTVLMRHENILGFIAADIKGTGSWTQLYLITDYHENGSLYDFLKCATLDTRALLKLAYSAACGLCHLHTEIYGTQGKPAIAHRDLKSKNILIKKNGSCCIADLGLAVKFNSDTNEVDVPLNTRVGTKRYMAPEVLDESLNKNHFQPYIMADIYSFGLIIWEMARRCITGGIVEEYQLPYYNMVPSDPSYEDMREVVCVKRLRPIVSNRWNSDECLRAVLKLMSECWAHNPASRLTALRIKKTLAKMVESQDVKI

[12] = target: SNF-related serine/threonine-protein kinase (Homo sapiens) (UniProt Q9NRH2); assay: Binding affinity to wild-type human partial length SNRK (M1 to E339 residues) expressed in mammalian expression system assessed as residual binding level at 1 uM by Kinomescan method relative to control
[13] = target: Serine/threonine-protein kinase TAO1 (Homo sapiens) (UniProt Q7L7X3); assay: Binding affinity to wild-type human partial length TAOK1 (M1 to A320 residues) expressed in mammalian expression system assessed as residual binding level at 1 uM by Kinomescan method relative to control
[14] = target: Cyclin-dependent kinase 4/cyclin D1 (Homo sapiens) (UniProt P11802+P24385); assay: Binding affinity to wild-type human full length CDK4/cyclinD1 (M1 to E303 residues) expressed in mammalian expression system assessed as residual binding level at 1 uM by Kinomescan method relative to control; how it was run: as §2
[15] = target: Ankyrin repeat and protein kinase domain-containing protein 1 (Homo sapiens) (UniProt Q8NFD2); assay: Binding affinity to wild-type human partial length ANKK1 (M1 to A305 residues) expressed in mammalian expression system assessed as residual binding level at 1 uM by Kinomescan method relative to control; how it was run: as §4
[16] = target: Tyrosine-protein kinase Lyn (Homo sapiens) (UniProt P07948); assay: Binding affinity to wild-type human partial length LYN (C219 to Q511 residues) expressed in bacterial expression system assessed as residual binding level at 1 uM by Kinomescan method relative to control
Tyrosine-protein kinase Lyn (Homo sapiens), sequence (P07948 2-512 limits assumed): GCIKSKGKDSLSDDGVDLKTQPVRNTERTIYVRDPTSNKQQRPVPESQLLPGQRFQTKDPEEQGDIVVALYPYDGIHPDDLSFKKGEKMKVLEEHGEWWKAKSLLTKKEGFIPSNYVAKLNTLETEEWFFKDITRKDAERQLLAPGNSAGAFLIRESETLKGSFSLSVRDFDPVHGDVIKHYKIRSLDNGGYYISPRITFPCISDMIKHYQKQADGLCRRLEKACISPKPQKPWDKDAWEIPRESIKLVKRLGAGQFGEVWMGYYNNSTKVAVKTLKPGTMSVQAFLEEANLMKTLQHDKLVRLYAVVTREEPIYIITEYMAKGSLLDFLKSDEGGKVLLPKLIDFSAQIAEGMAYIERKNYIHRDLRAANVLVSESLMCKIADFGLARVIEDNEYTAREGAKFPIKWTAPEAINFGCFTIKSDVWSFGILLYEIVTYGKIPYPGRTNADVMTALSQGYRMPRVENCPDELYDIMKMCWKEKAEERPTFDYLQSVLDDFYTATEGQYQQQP

[17] = target: Tyrosine-protein kinase ABL1 (Homo sapiens, UniProt P00519); assay: Binding affinity to wild-type human phosphorylated ABL1 (S229 to K512 residues) expressed in mammalian expression system assessed as residual binding level at 1 uM by Kinomescan method relative to control
Tyrosine-protein kinase ABL1, sequence (P00519 whole entry, the tested form may be a part): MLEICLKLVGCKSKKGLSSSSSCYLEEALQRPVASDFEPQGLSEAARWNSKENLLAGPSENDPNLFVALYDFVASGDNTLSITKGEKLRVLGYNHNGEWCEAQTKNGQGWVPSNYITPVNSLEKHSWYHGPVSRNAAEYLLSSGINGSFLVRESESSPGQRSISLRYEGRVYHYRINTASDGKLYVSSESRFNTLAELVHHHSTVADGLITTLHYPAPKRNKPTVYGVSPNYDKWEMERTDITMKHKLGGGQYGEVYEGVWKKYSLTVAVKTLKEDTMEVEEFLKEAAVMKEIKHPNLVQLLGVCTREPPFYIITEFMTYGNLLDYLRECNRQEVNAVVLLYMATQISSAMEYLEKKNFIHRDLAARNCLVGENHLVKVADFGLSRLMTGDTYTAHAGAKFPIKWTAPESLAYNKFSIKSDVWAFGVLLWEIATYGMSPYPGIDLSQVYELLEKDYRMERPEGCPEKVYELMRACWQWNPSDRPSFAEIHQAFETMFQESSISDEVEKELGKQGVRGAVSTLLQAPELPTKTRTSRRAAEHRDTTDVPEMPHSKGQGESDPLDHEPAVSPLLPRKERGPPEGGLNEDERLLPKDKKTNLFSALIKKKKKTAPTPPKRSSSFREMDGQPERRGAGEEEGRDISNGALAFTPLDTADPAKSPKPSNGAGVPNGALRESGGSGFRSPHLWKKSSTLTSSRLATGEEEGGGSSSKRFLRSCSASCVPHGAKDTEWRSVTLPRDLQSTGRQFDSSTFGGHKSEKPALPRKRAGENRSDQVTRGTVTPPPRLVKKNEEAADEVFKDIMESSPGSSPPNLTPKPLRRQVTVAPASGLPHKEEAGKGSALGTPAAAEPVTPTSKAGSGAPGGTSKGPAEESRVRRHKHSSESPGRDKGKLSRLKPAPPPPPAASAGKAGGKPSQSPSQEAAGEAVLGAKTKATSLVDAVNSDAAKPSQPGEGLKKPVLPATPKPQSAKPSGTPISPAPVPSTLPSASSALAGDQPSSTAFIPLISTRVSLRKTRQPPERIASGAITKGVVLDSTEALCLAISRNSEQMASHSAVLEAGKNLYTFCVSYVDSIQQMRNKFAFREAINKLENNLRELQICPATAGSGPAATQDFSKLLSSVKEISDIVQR

[18] = target: Myosin light chain kinase 2, skeletal/cardiac muscle (Homo sapiens) (UniProt Q9H1R3); assay: Binding affinity to wild-type human partial length MYLK2 (D258 to K570 residues) expressed in bacterial expression system assessed as residual binding level at 1 uM by Kinomescan method relative to control
[19] = target: Mitogen-activated protein kinase kinase kinase 4 (Homo sapiens) (UniProt Q9Y6R4); assay: Binding affinity to wild-type human partial length MAP3K4 (G1319 to E1608 residues) expressed in bacterial expression system assessed as residual binding level at 1 uM by Kinomescan method relative to control
[20] = target: Cyclin-dependent kinase 9 (Homo sapiens) (UniProt P50750); assay: Binding affinity to wild-type human full length CDK9 (M1 to F372 residues) expressed in bacterial expression system assessed as residual binding level at 1 uM by Kinomescan method relative to control; how it was run: as §2
[21] = tested on: Phosphatidylinositol 4,5-bisphosphate 3-kinase catalytic subunit alpha isoform (Homo sapiens), P42336 [C420R]; assay: Binding affinity to human partial length PIK3CA C420R mutant (R108 to N1068 residues) expressed in mammalian expression system assessed as residual binding level at 1 uM by Kinomescan method relative to control; how it was run: as §1
[22] = target: Calcium/calmodulin-dependent protein kinase type 1D (Homo sapiens) (UniProt Q8IU85); assay: Binding affinity to wild-type human partial length CAMK1D (M1 to K299 residues) expressed in bacterial expression system assessed as residual binding level at 1 uM by Kinomescan method relative to control; how it was run: as §3

Phosphatidylinositol 4,5-bisphosphate 3-kinase catalytic subunit alpha isoform (Homo sapiens), P42336 [E545K], sequence (P42336 whole entry E545K, the tested form may be a part, canonical isoform): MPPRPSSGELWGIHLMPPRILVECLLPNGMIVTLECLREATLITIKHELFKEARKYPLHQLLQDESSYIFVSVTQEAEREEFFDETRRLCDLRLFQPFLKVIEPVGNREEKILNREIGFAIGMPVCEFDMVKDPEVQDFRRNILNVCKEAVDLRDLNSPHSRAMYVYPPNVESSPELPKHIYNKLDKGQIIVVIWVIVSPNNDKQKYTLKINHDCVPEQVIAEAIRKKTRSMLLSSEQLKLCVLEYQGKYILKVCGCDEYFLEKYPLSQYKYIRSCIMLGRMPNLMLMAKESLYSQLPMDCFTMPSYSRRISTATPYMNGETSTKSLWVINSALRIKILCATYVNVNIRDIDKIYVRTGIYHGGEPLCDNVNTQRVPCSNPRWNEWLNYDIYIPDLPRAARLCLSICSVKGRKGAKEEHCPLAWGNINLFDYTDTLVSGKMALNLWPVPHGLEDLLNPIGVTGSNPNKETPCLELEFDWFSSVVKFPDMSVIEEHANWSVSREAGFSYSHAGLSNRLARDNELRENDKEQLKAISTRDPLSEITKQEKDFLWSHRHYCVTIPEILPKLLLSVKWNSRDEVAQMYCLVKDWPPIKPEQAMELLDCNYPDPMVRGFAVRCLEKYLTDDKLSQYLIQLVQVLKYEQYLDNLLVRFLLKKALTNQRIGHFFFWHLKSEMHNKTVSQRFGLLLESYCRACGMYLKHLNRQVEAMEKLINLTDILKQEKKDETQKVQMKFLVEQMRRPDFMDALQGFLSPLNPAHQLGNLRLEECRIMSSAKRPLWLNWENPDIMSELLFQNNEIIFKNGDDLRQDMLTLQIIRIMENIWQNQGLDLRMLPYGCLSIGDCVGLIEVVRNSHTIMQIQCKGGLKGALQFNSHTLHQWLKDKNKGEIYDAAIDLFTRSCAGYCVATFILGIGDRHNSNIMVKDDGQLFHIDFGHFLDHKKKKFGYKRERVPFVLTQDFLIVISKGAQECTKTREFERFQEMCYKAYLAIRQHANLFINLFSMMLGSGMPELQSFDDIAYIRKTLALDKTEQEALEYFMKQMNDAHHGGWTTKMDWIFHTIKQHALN

Cc1ccc(NC(=O)c2ccc(CN(CCN(C)C)C(=O)c3cccnc3)cc2)cc1Nc1nccc(-c2cccnc2)n1
Activity [1]: 87% | Activity [2]: 85% | Activity [3]: 100% | Activity [4]: 100% | Activity [5]: 88% | Activity [6]: 100% | Activity [7]: 100% | Activity [8]: 89% | Activity [9]: 95% | Activity [10]: 88% | Activity [11]: 100% | Activity [12]: 100% | Activity [13]: 100% | Activity [14]: 100% | Activity [15]: 100% | Activity [16]: 97% | Activity [17]: 73% | Activity [18]: 100% | Activity [19]: 90% | Activity [20]: 100% | Activity [21]: 93% | Activity [22]: 84%
